The values below come from the array DNA melting data of Ke et al. (doi:10.1101/2024.01.08.574731).

Data set [1] is described as follows: folding enthalpy; higher = less favourable; fluorescence melt of hairpins on a sequencing array, two-state fit. The settings on record: sodium 0.088 M. The gist of the method:
(§1)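 Cy3 fluorescence of library hairpins on a sequenced MiSeq flow cell, with annealed Cy3 and quencher oligos, was imaged in 50 mM Na-HEPES pH 8.0, 25 mM NaCl in 2.5 °C steps up to 60 °C. Signals were normalised to pre-quench Cy3 and to control variants. Melting temperature and folding enthalpy came from bootstrapped two-state fits, inverse-variance combined over four replicates. Fitted temperatures were raised by 9.35 °C to match UV melts.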

A short description of data set [2]: melting temperature; fluorescence melt of hairpins on a sequencing array, two-state fit, raised by 9.35 °C to match UV melts. To be noted: sodium 0.088 M. The gist of the method: as §1

In the case of GCTCTTCCGAAAGGAAGC (((..(((....)))))), the folding enthalpy in data set [1] is -9 kcal/mol. Further, in data set [2], the Tm is 37.2 °C.

With GCTCTTGCGAAAGCAAGC (((..(((....)))))), the folding enthalpy in data set [1] is -8.63 kcal/mol. Further, the Tm in data set [2] turned out to be 36.2 °C.

Turning to GCTCTTGGAAACAGGAGC ((((.((....)).)))), the folding enthalpy in data set [1] is -33.9 kcal/mol. Also, the Tm in data set [2] came out at 48.9 °C.

With GCTGAATCGAAAGATAGC (((..(((....)))))), the folding enthalpy in data set [1] is -17.3 kcal/mol. In data set [2], the Tm was found to be 31.9 °C.

Turning to GCTGACGAAAGTCACAGC ((((((....)))..))), the folding enthalpy in data set [1] was -15.4 kcal/mol. Also, in data set [2], the Tm is 45.3 °C.

On to GCTGACGAAAGTCCTAGC ((((((....)))..))), for which the folding enthalpy in data set [1] was -17 kcal/mol. Besides, the Tm in data set [2] amounted to 34.3 °C.

Regarding GCTGAGACGAAAGTCAGC (((..(((....)))))), the folding enthalpy in data set [1] is -21.4 kcal/mol. Also, the Tm in data set [2] was found to be 49.1 °C.

Turning to GCTGAGCGAAAGCAAAGC (((..((....))..))), in data set [1], the folding enthalpy was -28.5 kcal/mol. Besides, the Tm in data set [2] is 60.2 °C.

On to GCTGAGCGAAAGCAGAGC (((..((....))..))), for which, in data set [1], the folding enthalpy was -17 kcal/mol. Also, the Tm in data set [2] was found to be 45.9 °C.

In the case of GCTGAGCGAAAGCCCAGC ((((.((....)).)))), the folding enthalpy in data set [1] was -47.6 kcal/mol. The Tm in data set [2] turned out to be 63.9 °C.

GCTGAGCGAAAGCCTAGC (((..((....))..))): the folding enthalpy in data set [1] was -16.4 kcal/mol. Also, the Tm in data set [2] came out at 48.4 °C.

For GCTGAGCGAAAGCGCGGC ((.(.((....)).).)), the folding enthalpy in data set [1] is -26.3 kcal/mol. Also, the Tm in data set [2] worked out at 63 °C.

For the sequence GCTGAGCGAAAGCTGAGC (((.(((....))).))), in data set [1], the folding enthalpy is -40.4 kcal/mol. In data set [2], the Tm was determined as 55 °C.

With GCTGAGCGAAAGCTTTGC ((..(((....)))..)), the folding enthalpy in data set [1] is -19.1 kcal/mol. The Tm in data set [2] was 47.9 °C.

For the sequence GCTGAGGAAACTCAGC ((((((....)))))), the folding enthalpy in data set [1] is -37.7 kcal/mol. Also, the Tm in data set [2] is 63.5 °C.

As for GCTGAGGGAAACCTCAGC (((((((....))))))), the folding enthalpy in data set [1] is -45.2 kcal/mol. For the same sequence, the Tm in data set [2] was 69.2 °C.

For GCTGAGGGAAACTTCGGC ((.((.(....).)).)), in data set [1], the folding enthalpy was -29 kcal/mol. Besides, the Tm in data set [2] worked out at 33.8 °C.

GCTGATCGAAAGATAGC (((.(((....)))))): the folding enthalpy in data set [1] was -23.1 kcal/mol. Moreover, the Tm in data set [2] was determined as 41.5 °C.

For the sequence GCTGCAGGAAACCGCAGC (((((.(....).))))), in data set [1], the folding enthalpy was -32.9 kcal/mol. In data set [2], the Tm turned out to be 57.8 °C.

As to GCTGCAGGAAACTGCGGC ((.((((....)))).)), the folding enthalpy in data set [1] is -41.5 kcal/mol. Further, the Tm in data set [2] was 61.6 °C.

In the case of GCTGCAGGAAACTGTGGC ((..(((....)))..)), the folding enthalpy in data set [1] was -25.8 kcal/mol. Also, the Tm in data set [2] stood at 46.5 °C.

With GCTGCCGAAAGGCATAGC ((((((....)))..))), the folding enthalpy in data set [1] is -15 kcal/mol. Moreover, the Tm in data set [2] came out at 51.6 °C.

With GCTGCCGAAAGGCCAGC ((((((....))).))), the folding enthalpy in data set [1] was -24.4 kcal/mol. Moreover, the Tm in data set [2] stood at 61.5 °C.

On to GCTGCCGAAAGGCCGAGC ((((((....)))..))), for which, in data set [1], the folding enthalpy is -13.9 kcal/mol. The Tm in data set [2] worked out at 43.6 °C.

With GCTGCCGAAAGGCTAAGC ((((((....)))..))), the folding enthalpy in data set [1] was -16.8 kcal/mol. In addition, the Tm in data set [2] turned out to be 53.8 °C.

On to GCTGCCGGAAACGACAGC ((((.((....)).)))), for which the folding enthalpy in data set [1] was -45.7 kcal/mol. In addition, the Tm in data set [2] amounted to 55.2 °C.

As to GCTGCGCGAAAGCACGGC ((.(.((....)).).)), the folding enthalpy in data set [1] was -26.6 kcal/mol. Moreover, the Tm in data set [2] was 59.1 °C.

Turning to GCTGCGCGAAAGCACTGC ((.(.((....)).).)), the folding enthalpy in data set [1] was -24.2 kcal/mol. Further, the Tm in data set [2] was 53.3 °C.

Regarding GCTGCGCGAAAGCGAAGC (((.(((....))).))), in data set [1], the folding enthalpy is -29.7 kcal/mol. Further, in data set [2], the Tm was 69.1 °C.

With GCTGCGTCGAAAGACAGC (((..(((....)))))), in data set [1], the folding enthalpy is -14.5 kcal/mol. The Tm in data set [2] was determined as 47.1 °C.

Take GCTGGAACGAAAGTTAGC (((..(((....)))))): the folding enthalpy in data set [1] is -18.1 kcal/mol. For the same sequence, the Tm in data set [2] was 33.9 °C.

Take GCTGGACGAAAGTCTAGC (((.(((....))).))): the folding enthalpy in data set [1] was -39.1 kcal/mol. Moreover, in data set [2], the Tm was 62.4 °C.

As for GCTGGCACGAAAGTGAGC (((..(((....)))))), in data set [1], the folding enthalpy was -14.1 kcal/mol. The Tm in data set [2] stood at 36.9 °C.

Regarding GCTGGCCGAAAGGCAAGC (((.(((....))).))), in data set [1], the folding enthalpy is -25.5 kcal/mol. The Tm in data set [2] was 68.9 °C.

On to GCTGGCGAAAGCCGCAGC ((((((....)))..))), for which, in data set [1], the folding enthalpy was -12.9 kcal/mol. Further, the Tm in data set [2] turned out to be 52.4 °C.

Turning to GCTGGCGAAAGCCTTAGC ((((((....)))..))), the folding enthalpy in data set [1] is -15.1 kcal/mol. In addition, in data set [2], the Tm is 44.4 °C.

For GCTGGGCGAAAGCAGAGC (((..((....))..))), in data set [1], the folding enthalpy was -19.8 kcal/mol. Besides, the Tm in data set [2] is 49.5 °C.

Take GCTGGGCGAAAGCCAAGC (((.(((....))).))): in data set [1], the folding enthalpy was -26.8 kcal/mol. The Tm in data set [2] was found to be 66.8 °C.

Consider GCTGGGCGAAAGCCACGC ((..(((....)))..)), for which the folding enthalpy in data set [1] was -15.6 kcal/mol. The Tm in data set [2] amounted to 48 °C.

With GCTGGGCGAAAGCCTAGC (((.(((....))).))), in data set [1], the folding enthalpy was -31.5 kcal/mol. Moreover, in data set [2], the Tm came out at 66.2 °C.

As to GCTGGGCGAAAGCGCCGC ((.(.((....)).).)), the folding enthalpy in data set [1] was -18.2 kcal/mol. The Tm in data set [2] is 47.4 °C.

For GCTGGGCGAAAGCGTAGC (((..((....))..))), the folding enthalpy in data set [1] was -22.5 kcal/mol. In data set [2], the Tm stood at 52.1 °C.

With GCTGGGGGAAACCTCAGC ((((.((....)).)))), in data set [1], the folding enthalpy was -44.8 kcal/mol. In addition, the Tm in data set [2] was determined as 54.6 °C.

As for GCTGGGGGAAACCTCGGC ((.(.((....)).).)), the folding enthalpy in data set [1] was -28.9 kcal/mol. In addition, the Tm in data set [2] turned out to be 44.4 °C.

For GCTGTAGAAATACAGC ((((((....)))))), the folding enthalpy in data set [1] is -34.7 kcal/mol. Further, the Tm in data set [2] was found to be 56.9 °C.

Turning to GCTGTAGGAAACCACAGC (((((.(....).))))), the folding enthalpy in data set [1] is -36.3 kcal/mol. Also, the Tm in data set [2] stood at 47.5 °C.

Consider GCTGTCCCGAAAGGGAGC (((..(((....)))))), for which, in data set [1], the folding enthalpy is -11 kcal/mol. Also, in data set [2], the Tm is 41.5 °C.

On to GCTGTCGAAAGACCAGC ((((((....))).))), for which the folding enthalpy in data set [1] is -20.8 kcal/mol. Besides, the Tm in data set [2] stood at 51.3 °C.

For GCTGTCGAAAGACCCAGC ((((((....)))..))), the folding enthalpy in data set [1] is -15.9 kcal/mol. In data set [2], the Tm is 34.8 °C.

With GCTGTCGAAAGACCGAGC ((((((....)))..))), in data set [1], the folding enthalpy is -21 kcal/mol. The Tm in data set [2] was 37 °C.

GCTGTCGAAAGACCTAGC ((((((....)))..))): the folding enthalpy in data set [1] is -15.7 kcal/mol. The Tm in data set [2] stood at 36.5 °C.

As for GCTGTCGAAAGACGGAGC ((((((....)))..))), in data set [1], the folding enthalpy is -18.1 kcal/mol. In data set [2], the Tm worked out at 42.9 °C.

Consider GCTGTCGAAAGACTAGC ((((((....))).))), for which the folding enthalpy in data set [1] was -24.4 kcal/mol. Further, in data set [2], the Tm worked out at 50.3 °C.

Regarding GCTGTCGAAAGACTTAGC ((((((....)))..))), in data set [1], the folding enthalpy is -19.9 kcal/mol. In addition, in data set [2], the Tm was 43 °C.
